Results from ChEMBL document CHEMBL3259640 (J Med Chem, 2014).
Calls of active or inactive are those of the source. No cut-off for these calls is given here.

What was measured:
HeLa [1] = test: Antiproliferative activity against human HeLa cells assessed as cell viability after 96 hrs by CellTiter96 assay; format: functional, cell-based
MDA-MB-468 [2] = test: Antiproliferative activity against human MDA-MB-468 cells assessed as cell viability after 96 hrs by CellTiter96 assay; format: functional, cell-based; conditions: MDA-MB-468, 96 h
MDA-MB-231 [3] = test: Antiproliferative activity against human MDA-MB-231 cells assessed as cell viability after 96 hrs by CellTiter96 assay; format: functional, cell-based; conditions: MDA-MB-231, 96 h
[4] = Half life in rat liver microsomes at 1 uM by LC-MS/MS analysis; format: ADME
MDA-MB-231 [5] = test: Antitumor activity against human MDA-MB-231 cells xenografted in BALB/c nu/nu mouse assessed as tumor volume at 150 mg/kg, po bid for 28 days administered via gavage relative to control; format: functional
How it was run: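 Female BALB/c nu/nu mice, 5–8 weeks old, implanted subcutaneously in the right flank with 1 × 10⁷ MDA-MB-231 cells in matrigel. Dosing began at about 100 mm³ mean tumour volume; 5 mice/group. Arms: vehicle (5% DMSO, 10% Cremophor in water) IV once daily, 20 mg/kg IV once daily, or 150 mg/kg PO twice daily, for 28 days. Caliper volumes and body weight every 2 days; T/C on day 28.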

[6] = biological target: T1, Kinetochore protein NDC80 homolog (Homo sapiens) (UniProt O14777); test: Inhibition of Hec1/Nek2 interaction in human K562 cells assessed as induction of Nek2 degradation after 24 hrs by western blot analysis; format: cell-based
T1 sequence (whole entry): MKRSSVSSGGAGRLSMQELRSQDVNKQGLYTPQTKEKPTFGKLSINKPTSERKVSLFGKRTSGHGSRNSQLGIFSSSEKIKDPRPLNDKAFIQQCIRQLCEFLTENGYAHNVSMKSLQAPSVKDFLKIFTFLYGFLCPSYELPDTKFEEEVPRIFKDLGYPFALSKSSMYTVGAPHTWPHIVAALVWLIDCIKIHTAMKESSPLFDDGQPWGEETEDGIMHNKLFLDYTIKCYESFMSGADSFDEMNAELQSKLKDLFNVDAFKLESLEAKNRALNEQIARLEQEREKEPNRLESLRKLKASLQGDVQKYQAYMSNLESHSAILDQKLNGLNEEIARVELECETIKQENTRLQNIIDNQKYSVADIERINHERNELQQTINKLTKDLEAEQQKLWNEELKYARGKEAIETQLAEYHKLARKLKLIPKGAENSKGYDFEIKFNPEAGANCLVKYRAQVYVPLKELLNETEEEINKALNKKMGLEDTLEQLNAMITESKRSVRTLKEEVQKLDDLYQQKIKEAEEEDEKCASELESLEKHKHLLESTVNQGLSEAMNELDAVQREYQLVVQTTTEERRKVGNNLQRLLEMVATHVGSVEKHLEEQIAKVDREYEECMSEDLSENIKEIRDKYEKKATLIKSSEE
How it was run: (§1)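 K562 cells exposed to DMSO or to 10, 100 or 1000 nM for 24 h. Nek2 and Hec1 detected by western blot in SDS sample buffer lysates, with actin as loading control and ECL detection.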

[7] = biological target: T1, Kinetochore protein NDC80 homolog (Homo sapiens); test: Inhibition of Hec1/Nek2 interaction in human K562 cells assessed as induction of Nek2 degradation at 10 nM after 24 hrs by western blot analysis; format: cell-based; how it was run: as §1
[8] = biological target: T1, Kinetochore protein NDC80 homolog (Homo sapiens); test: Inhibition of Hec1/Nek2 interaction in human MDA-MB-468 cells assessed as reduction in Hec1 level at 100 nM by western blot analysis; format: cell-based
How it was run: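 MDA-MB-468 cells treated with compound at 100 nM, with or without MG132 at 500 nM. Lysates made in SDS sample buffer, run on SDS-PAGE and blotted to PVDF. Primary antibodies applied in 3% BSA-TBST, with HRP secondaries and enhanced chemiluminescence detection for Hec1 and Nek2.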

MDA-MB-468 [9] = test: Induction of mitotic abnormalities in human MDA-MB-468 cells assessed as proportion of cells displaying multipolar spindles at 1000 nM after 48 hrs by immunofluorescent staining based microscopy (reference value: […]); format: functional
HeLa [10] = test: Induction of apoptosis in human HeLa cells assessed as reduction in Bcl-2 protein expression at 1 uM after 24 to 48 hrs by western blot analysis; format: functional, cell-based
How it was run: (§2)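 HeLa cells given 1.0 μM compound, DMSO, or paclitaxel 100 nM for 24 and 48 h. Lysates made in SDS sample buffer, run on SDS-PAGE and transferred to PVDF. Blots probed for cleaved caspase-3, cleaved PARP, Bcl-2, Mcl-1 and XIAP, with actin as loading control, and detected by HRP-linked ECL.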

HeLa [11] = test: Induction of apoptosis in human HeLa cells assessed as reduction in XIAP protein expression at 1 uM after 24 to 48 hrs by western blot analysis; format: functional, cell-based; how it was run: as §2
U-937 = test: Growth inhibition of human U937 cells; format: functional
HeLa [12] = test: Growth inhibition of human HeLa cells; format: functional
MDA-MB-231 [13] = test: Growth inhibition of human MDA-MB-231 cells; format: functional
[14] = Growth inhibition of human WI38 cells; format: cell-based; conditions: WI-38 cells
[15] = Growth inhibition of HUVEC; format: cell-based; conditions: human
[16] = Growth inhibition of human HAoSMC cells; format: cell-based
[17] = biological target: Cyclin-dependent kinase 1/cyclin B1 (Homo sapiens, UniProt P06493); test: Inhibition of Cdk1/cyclin B (unknown origin) assessed as [33P] incorporation in substrate by TopCount microplate scintillation counting analysis; format: protein-complex assay
[18] = biological target: Serine/threonine-protein kinase mTOR (Homo sapiens, UniProt P42345); test: Inhibition of mTOR (unknown origin) assessed as [33P] incorporation in substrate by TopCount microplate scintillation counting analysis
[19] = biological target: Phosphatidylinositol 4,5-bisphosphate 3-kinase catalytic subunit beta isoform (Homo sapiens, UniProt P42338); test: Inhibition of PI3K beta (unknown origin) assessed as [33P] incorporation in substrate by TopCount microplate scintillation counting analysis
[20] = biological target: Platelet-derived growth factor receptor beta (Homo sapiens, UniProt P09619); test: Inhibition of PDGFR-beta (unknown origin) assessed as [33P] incorporation in substrate by TopCount microplate scintillation counting analysis
[21] = biological target: Fibroblast growth factor receptor 1 (Homo sapiens, UniProt P11362); test: Inhibition of FGFR1 (unknown origin) assessed as [33P] incorporation in substrate by TopCount microplate scintillation counting analysis
[22] = biological target: Insulin-like growth factor 1 receptor (Homo sapiens, UniProt P08069); test: Inhibition of IGF-1R (unknown origin) assessed as [33P] incorporation in substrate by TopCount microplate scintillation counting analysis
[23] = biological target: Serine/threonine-protein kinase B-raf (Homo sapiens, UniProt P15056); test: Inhibition of B-Raf (unknown origin) assessed as [33P] incorporation in substrate by TopCount microplate scintillation counting analysis
[24] = biological target: Mast/stem cell growth factor receptor Kit (Homo sapiens, UniProt P10721); test: Inhibition of Kit (unknown origin) assessed as [33P] incorporation in substrate by TopCount microplate scintillation counting analysis
Chain of Mast/stem cell growth factor receptor Kit (P10721 whole entry): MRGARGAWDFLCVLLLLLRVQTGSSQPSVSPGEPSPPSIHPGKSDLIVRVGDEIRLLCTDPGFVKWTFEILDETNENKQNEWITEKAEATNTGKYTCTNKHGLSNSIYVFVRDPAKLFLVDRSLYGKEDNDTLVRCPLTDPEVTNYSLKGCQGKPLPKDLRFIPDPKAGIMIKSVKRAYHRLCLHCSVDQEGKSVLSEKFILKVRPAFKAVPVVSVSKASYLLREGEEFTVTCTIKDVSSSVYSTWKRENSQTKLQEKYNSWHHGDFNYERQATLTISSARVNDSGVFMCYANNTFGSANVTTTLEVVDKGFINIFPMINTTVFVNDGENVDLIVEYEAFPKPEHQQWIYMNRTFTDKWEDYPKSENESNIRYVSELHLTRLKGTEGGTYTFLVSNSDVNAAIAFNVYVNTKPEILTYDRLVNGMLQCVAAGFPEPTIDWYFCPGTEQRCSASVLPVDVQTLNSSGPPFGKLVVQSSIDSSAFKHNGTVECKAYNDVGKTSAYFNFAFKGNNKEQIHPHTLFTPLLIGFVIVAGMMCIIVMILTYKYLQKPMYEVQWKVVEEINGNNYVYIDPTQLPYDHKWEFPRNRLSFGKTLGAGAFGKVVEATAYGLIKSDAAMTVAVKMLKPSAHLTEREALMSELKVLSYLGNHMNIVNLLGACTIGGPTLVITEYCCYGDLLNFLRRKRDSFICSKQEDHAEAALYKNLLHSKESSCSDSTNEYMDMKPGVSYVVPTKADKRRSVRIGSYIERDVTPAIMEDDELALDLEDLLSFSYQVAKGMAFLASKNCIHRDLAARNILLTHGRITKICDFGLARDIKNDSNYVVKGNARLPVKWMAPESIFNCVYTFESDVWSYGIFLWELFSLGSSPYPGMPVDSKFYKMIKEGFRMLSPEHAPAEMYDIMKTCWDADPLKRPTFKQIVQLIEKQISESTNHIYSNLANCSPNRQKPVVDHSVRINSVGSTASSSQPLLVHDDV

Chain of Insulin-like growth factor 1 receptor (P08069 31-736 limits assumed): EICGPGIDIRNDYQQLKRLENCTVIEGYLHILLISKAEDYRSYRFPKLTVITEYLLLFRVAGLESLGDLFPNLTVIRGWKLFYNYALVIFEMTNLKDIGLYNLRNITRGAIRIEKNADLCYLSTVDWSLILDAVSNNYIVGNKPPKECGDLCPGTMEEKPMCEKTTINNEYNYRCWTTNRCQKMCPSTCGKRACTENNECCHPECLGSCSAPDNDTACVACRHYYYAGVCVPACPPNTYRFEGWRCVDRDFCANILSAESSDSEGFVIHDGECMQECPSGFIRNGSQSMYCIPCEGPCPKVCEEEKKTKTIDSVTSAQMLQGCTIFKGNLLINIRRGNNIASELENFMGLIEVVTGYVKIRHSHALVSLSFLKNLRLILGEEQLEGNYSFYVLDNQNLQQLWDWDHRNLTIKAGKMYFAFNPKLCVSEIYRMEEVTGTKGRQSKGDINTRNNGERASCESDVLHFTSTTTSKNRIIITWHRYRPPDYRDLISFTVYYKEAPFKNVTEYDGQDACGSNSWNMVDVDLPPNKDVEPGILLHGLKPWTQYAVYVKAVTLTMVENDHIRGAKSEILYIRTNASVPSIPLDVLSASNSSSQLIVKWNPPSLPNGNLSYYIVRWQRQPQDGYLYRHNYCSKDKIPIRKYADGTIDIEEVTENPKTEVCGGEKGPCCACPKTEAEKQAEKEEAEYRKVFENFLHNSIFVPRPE
Chain of Insulin-like growth factor 1 receptor (P08069 741-1367 limits assumed): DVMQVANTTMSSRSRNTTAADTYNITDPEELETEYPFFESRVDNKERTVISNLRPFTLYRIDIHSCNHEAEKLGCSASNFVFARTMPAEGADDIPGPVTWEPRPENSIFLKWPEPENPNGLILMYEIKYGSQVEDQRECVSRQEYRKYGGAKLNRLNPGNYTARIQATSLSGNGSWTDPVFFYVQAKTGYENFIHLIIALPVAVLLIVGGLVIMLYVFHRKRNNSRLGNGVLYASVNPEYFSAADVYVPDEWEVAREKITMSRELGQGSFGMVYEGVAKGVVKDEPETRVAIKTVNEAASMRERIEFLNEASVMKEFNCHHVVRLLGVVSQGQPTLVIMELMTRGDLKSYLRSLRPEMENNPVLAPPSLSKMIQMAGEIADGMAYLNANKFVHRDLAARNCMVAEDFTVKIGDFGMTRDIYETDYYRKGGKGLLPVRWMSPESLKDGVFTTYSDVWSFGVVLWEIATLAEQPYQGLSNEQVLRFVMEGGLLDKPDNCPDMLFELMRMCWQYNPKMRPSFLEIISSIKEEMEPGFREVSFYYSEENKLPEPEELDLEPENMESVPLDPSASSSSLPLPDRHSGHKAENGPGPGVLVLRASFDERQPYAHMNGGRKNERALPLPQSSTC
Chain of Platelet-derived growth factor receptor beta (P09619 whole entry): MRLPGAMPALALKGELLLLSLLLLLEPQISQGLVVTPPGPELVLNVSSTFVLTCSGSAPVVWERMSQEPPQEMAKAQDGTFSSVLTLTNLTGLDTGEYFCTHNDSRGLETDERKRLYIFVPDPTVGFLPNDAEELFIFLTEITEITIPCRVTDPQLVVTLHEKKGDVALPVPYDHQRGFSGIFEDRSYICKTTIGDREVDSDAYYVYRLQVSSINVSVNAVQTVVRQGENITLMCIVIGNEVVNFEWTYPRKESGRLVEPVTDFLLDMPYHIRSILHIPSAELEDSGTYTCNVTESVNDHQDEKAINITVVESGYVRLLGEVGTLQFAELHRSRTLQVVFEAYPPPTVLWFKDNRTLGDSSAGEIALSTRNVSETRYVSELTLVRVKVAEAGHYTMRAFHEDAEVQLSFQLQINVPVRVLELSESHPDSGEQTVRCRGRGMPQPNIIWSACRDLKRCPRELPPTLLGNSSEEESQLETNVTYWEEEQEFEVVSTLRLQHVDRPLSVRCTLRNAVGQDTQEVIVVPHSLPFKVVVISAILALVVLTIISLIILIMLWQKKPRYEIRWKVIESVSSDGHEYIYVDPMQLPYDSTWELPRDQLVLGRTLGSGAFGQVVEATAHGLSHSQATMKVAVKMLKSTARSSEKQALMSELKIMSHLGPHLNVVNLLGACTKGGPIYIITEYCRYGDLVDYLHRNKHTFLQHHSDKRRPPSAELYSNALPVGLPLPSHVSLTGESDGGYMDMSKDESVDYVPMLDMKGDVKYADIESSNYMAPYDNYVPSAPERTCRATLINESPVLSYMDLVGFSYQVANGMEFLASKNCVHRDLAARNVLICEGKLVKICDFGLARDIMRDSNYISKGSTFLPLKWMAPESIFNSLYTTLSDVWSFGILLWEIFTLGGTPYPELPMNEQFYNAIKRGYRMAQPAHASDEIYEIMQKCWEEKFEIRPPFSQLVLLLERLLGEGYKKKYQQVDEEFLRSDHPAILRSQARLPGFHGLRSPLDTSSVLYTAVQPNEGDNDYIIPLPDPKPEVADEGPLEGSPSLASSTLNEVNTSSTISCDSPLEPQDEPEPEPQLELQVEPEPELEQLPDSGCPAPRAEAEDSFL
Chain of Fibroblast growth factor receptor 1 (P11362 whole entry): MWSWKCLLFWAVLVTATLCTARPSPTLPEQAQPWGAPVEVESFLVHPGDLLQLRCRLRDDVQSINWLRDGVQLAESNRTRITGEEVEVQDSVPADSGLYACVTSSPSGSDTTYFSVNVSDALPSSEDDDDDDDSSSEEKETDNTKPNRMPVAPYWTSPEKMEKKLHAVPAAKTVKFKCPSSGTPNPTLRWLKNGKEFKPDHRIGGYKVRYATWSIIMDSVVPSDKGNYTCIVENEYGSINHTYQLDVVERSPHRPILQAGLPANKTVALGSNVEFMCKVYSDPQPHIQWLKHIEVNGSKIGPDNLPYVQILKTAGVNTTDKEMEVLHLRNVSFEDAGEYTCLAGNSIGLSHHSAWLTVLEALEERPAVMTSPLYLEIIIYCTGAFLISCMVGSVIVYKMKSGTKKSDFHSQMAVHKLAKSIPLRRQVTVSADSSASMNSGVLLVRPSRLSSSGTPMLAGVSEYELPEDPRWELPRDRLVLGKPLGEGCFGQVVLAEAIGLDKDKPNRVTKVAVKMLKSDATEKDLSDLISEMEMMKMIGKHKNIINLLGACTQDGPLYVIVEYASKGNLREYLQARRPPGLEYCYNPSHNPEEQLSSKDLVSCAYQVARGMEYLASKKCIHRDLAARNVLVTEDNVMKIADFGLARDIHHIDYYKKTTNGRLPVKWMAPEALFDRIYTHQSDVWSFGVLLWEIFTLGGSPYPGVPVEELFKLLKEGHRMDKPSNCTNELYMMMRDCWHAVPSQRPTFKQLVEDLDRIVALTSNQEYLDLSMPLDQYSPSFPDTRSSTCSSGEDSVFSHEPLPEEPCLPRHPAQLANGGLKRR
Chain of Serine/threonine-protein kinase B-raf (P15056 whole entry): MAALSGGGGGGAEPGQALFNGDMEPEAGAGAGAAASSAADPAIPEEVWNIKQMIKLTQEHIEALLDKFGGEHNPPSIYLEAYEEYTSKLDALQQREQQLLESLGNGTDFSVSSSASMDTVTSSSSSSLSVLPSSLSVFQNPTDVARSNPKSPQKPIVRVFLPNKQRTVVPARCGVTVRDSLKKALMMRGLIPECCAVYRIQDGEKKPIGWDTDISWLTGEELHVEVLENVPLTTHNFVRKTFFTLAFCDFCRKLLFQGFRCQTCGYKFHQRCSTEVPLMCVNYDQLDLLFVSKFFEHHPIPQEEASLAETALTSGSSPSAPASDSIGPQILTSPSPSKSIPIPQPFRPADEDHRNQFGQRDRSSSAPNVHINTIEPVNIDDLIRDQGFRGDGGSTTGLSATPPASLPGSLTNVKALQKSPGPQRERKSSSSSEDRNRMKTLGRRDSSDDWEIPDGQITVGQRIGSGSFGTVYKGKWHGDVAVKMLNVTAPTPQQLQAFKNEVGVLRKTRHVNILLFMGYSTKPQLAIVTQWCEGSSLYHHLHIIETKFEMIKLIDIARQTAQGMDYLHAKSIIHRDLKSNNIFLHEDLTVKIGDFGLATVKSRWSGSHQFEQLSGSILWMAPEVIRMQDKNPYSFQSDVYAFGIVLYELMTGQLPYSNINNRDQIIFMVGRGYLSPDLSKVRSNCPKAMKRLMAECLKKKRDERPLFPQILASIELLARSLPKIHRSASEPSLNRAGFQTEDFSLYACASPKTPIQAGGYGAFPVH

COc1ccc(Oc2cc(C)c(-c3csc(NC(=O)c4ccnc(F)c4)n3)c(C)c2)cc1
IC50 (HeLa [1]): 42.7 nM
IC50 (MDA-MB-468 [2]): 40 nM
IC50 (MDA-MB-231 [3]): 20 nM
half-life at 1 µM [4]: 5.67 h
T/C (MDA-MB-231 [5]): 57%
Activity [6]: Dose-dependent effect
Activity [7]: inactive
inhibition [8]: Active
Activity (MDA-MB-468 [9]): 46.7%
inhibition (HeLa [10]): Active
inhibition (HeLa [11]): Active
GI50 (U-937): 29.6 nM
GI50 (HeLa [12]): 22.8 nM
GI50 (MDA-MB-231 [13]): 39.8 nM
GI50 [14]: > 9000 nM
GI50 [15]: > 9000 nM
GI50 [16]: > 9000 nM
IC50 [17]: > 10000 nM
IC50 [18]: > 10000 nM
IC50 [19]: > 10000 nM
IC50 [20]: > 10000 nM
IC50 [21]: > 10000 nM
IC50 [22]: > 10000 nM
IC50 [23]: > 10000 nM
IC50 [24]: > 10000 nM
